Measurements: ChEMBL document CHEMBL3351518, “Synthesis and antibacterial activity of catecholate-ciprofloxacin conjugates” (Bioorg Med Chem, 2014)
≈ marks a conversion by molar mass, not a printed value.

Key:
Pseudomonas aeruginosa [1] = assay: Antimicrobial activity against ciprofloxacin-sensitive Pseudomonas aeruginosa DSM 1117 grown under Mueller-Hinton medium by broth microdilution method; assay type: functional
How it was run: (§1)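 Overnight cultures at 35 °C in Tryptic Soy Broth were streaked on Tryptic Soy Agar, and inocula were prepared per CLSI. Broth microdilution used two-fold serial dilutions of 0.0625–128 µg/mL from DMSO stocks made with gentle heating (40 °C) and 10 min sonication. Ciprofloxacin served as control in each series. MIC was the highest dilution with clear wells. Media: cation-adjusted Mueller–Hinton, pH 7.3; succinate minimum medium, pH 7.0, without or with 1 µM FeCl3 added.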

Pseudomonas aeruginosa [2] = assay: Antimicrobial activity against ciprofloxacin-sensitive Pseudomonas aeruginosa DSM 1117 grown under succinate minimum medium by broth microdilution method; assay type: functional; how it was run: as §1
Pseudomonas aeruginosa [3] = assay: Antimicrobial activity against ciprofloxacin-sensitive Pseudomonas aeruginosa DSM 1117 grown under succinate minimum medium in presence of 1 uM FeCl3 by broth microdilution method; assay type: functional; how it was run: as §1
Pseudomonas aeruginosa [4] = assay: Antimicrobial activity against ciprofloxacin-resistant Pseudomonas aeruginosa AM 85 grown under Mueller-Hinton medium by broth microdilution method; assay type: functional
How it was run: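 AM 85 is a clinical isolate with efflux-mediated ciprofloxacin resistance. Grown overnight at 35 °C in Tryptic Soy Broth, then streaked on Tryptic Soy Agar. CLSI broth microdilution in cation-adjusted Mueller–Hinton broth, pH 7.3. DMSO stock (40 °C warming, 10 min sonication) diluted two-fold, 0.0625–128. MIC is the highest dilution with clear wells.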

Pseudomonas aeruginosa [5] = assay: Antimicrobial activity against ciprofloxacin-resistant Pseudomonas aeruginosa AM 85 grown under succinate minimum medium by broth microdilution method; assay type: functional
How it was run: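 AM 85 is a clinical isolate with efflux-mediated ciprofloxacin resistance. Overnight growth at 35 °C in Tryptic Soy Broth, then Tryptic Soy Agar plates. CLSI broth microdilution in iron-deprived succinate minimum medium, pH 7.0, with no iron added. Two-fold dilutions (0.0625–128) from a DMSO stock made with 40 °C warming and 10 min sonication. MIC read as the highest dilution with clear wells.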

Pseudomonas aeruginosa [6] = assay: Antimicrobial activity against ciprofloxacin-resistant Pseudomonas aeruginosa AM 85 grown under succinate minimum medium in presence of 1 uM FeCl3 by broth microdilution method; assay type: functional
How it was run: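 Clinical efflux-mediated ciprofloxacin-resistant isolate AM 85, grown overnight at 35 °C in Tryptic Soy Broth and isolated on Tryptic Soy Agar. CLSI broth microdilution in succinate minimum medium, pH 7.0, supplemented with FeCl3 for iron-enriched conditions. Compounds were dissolved in DMSO (40 °C, 10 min sonication) and serially diluted two-fold, 0.0625–128. MIC is the highest dilution with clear wells.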

[7] = Toxicity in human RBC assessed as induction of hemolysis after 1 hr relative to saponin; assay type: cell-based, Erythrocyte; conditions: red blood cells (RBC), read-out: Activity
How it was run: (§2)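 Human red blood cells were washed three times in TRIS buffer (10 mmol/l TRIS, 150 mmol/l NaCl, pH 7.4) and suspended at 0.5% (v/v). 15 µL of test or control solution was added to 235 µL suspension, in triplicate, with 1% saponin as 100% hemolysis and DMSO/TRIS as negative controls. Incubation was 1 h at 37 °C. After centrifugation, supernatant OD was read at 405 nm.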

[8] = Toxicity in human RBC assessed as induction of hemolysis at 384 ug/ml after 1 hr relative to saponin; assay type: cell-based, Erythrocyte; conditions: red blood cells (RBC), read-out: Activity; how it was run: as §2
[9] = Toxicity in human RBC assessed as induction of hemolysis up to 384 ug/ml after 1 hr relative to saponin; assay type: cell-based, Erythrocyte; conditions: red blood cells (RBC), read-out: Activity; how it was run: as §2
[10] = Induction of iron complexation in mixed H2O/DMSO solvent mixture (0.2 mole fraction of DMSO) at 1:3 mixture of […] at 25 degC at 3.0 <pH <4.1 by UV-visible spectrophotometry; assay type: physicochemical
How it was run: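 UV–visible spectra of 1:3 iron(III):ligand solutions were recorded across pH in H2O/DMSO at 0.2 DMSO mole fraction, 25 °C. pH was adjusted by automatic titrator addition of 0.1 M KOH prepared in the same solvent. The glass electrode was calibrated by titrating 0.1 M HCl with KOH in H2O/DMSO.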

| SMILES | MIC (Pseudomonas aeruginosa [1]) [µg/mL] | MIC (Pseudomonas aeruginosa [2]) [µg/mL] | MIC (Pseudomonas aeruginosa [3]) [µg/mL] | MIC (Pseudomonas aeruginosa [4]) [µg/mL] | MIC (Pseudomonas aeruginosa [5]) [µg/mL] | MIC (Pseudomonas aeruginosa [6]) [µg/mL] | hemolysis at 1 h [7] [%] | hemolysis at 1 h, 384 ug/ml [8] [%] | hemolysis at 1 h [9] [%] | Activity [10] |
| --- | --- | --- | --- | --- | --- | --- | --- | --- | --- | --- |
| O=C(CCN1CCN(c2cc3c(cc2F)c(=O)c(C(=O)O)cn3C2CC2)CC1)OCC(CCCNC(=O)c1cccc(O)c1O)(CCCNC(=O)c1cccc(O)c1O)CCCNC(=O)c1cccc(O)c1O | > 128 | > 128 | 64 | > 128 | > 128 | > 128 | < 10 |  |  |  |
| O=C(CN1CCN(c2cc3c(cc2F)c(=O)c(C(=O)O)cn3C2CC2)CC1)OCC(CCCNC(=O)c1cccc(O)c1O)(CCCNC(=O)c1cccc(O)c1O)CCCNC(=O)c1cccc(O)c1O | 8 (≈ 8.02 µM) | 8 (≈ 8.02 µM) | 4 | > 128 | > 128 | > 128 | < 10 |  |  |  |
| O=C(CCCN1CCN(c2cc3c(cc2F)c(=O)c(C(=O)O)cn3C2CC2)CC1)OCC(CCCNC(=O)c1cccc(O)c1O)(CCCNC(=O)c1cccc(O)c1O)CCCNC(=O)c1cccc(O)c1O | 64 (≈ 62.4 µM) | 64 (≈ 62.4 µM) | 32 | > 128 | > 128 | > 128 | < 10 |  |  |  |
| O=C(NCCCC(CCCNC(=O)c1cccc(O)c1O)(CCCNC(=O)c1cccc(O)c1O)C(=O)N1CCN(c2cc3c(cc2F)c(=O)c(C(=O)O)cn3C2CC2)CC1)c1cccc(O)c1O | > 128 | > 128 | > 128 | > 128 | > 128 | > 128 |  | 40 |  |  |
| O=C(O)c1cn(C2CC2)c2cc(N3CCN(C(=O)c4cccc(O)c4O)CC3)c(F)cc2c1=O | > 128 | 32 (≈ 68.5 µM) | 16 | > 128 | 64 (≈ 137 µM) | 32 |  |  | < 10 | Active |
| COC(=O)CN1CCN(c2cc3c(cc2F)c(=O)c(C(=O)O)cn3C2CC2)CC1 | 8 (≈ 19.8 µM) | 16 (≈ 39.7 µM) | 16 | > 128 | > 128 | > 128 |  |  | < 10 |  |
| O=C(O)CN1CCN(c2cc3c(cc2F)c(=O)c(C(=O)O)cn3C2CC2)CC1 | 0.25 (≈ 0.642 µM) | 0.125 (≈ 0.321 µM) | 0.125 | 16 (≈ 41.1 µM) | 16 (≈ 41.1 µM) | 16 |  | 40 |  |  |
| O=C(O)c1cn(C2CC2)c2cc(N3CCNCC3)c(F)cc2c1=O [CIPROFLOXACIN] |  |  |  | 16 (≈ 48.3 µM) | 16 (≈ 48.3 µM) | 32 | < 10 |  |  |  |
